Calls of active or inactive are those of the source. The calls are words filed in the database; no cut-off is given here.
Legend:
[1] = tested on: Mus musculus; experiment: Antiosteoporotic activity in C57BL6/J mouse model of OVX-induced bone loss assessed as trabecular bone volume per tissue volume level in femoral metaphysis at 20 mg/kg, ip QD for 4 weeks by histomorphometry (11.67 +/- 2.37%); type: functional
In short: (§1)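 OVX mice, 12 weeks old, ip 20 mg/kg q.d. or b.i.d. for 4 weeks in CMC/Tween 80 vehicle. Distal right femur taken day 28. Static trabecular parameters measured on one 4-µm Masson-Goldner trichrome section, ROI 0.75 mm². n=10 per group, 9 in OVX+vehicle.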

[2] = tested on: Mus musculus; experiment: Antiosteoporotic activity in C57BL6/J mouse model of OVX-induced bone loss assessed as trabecular bone volume per tissue volume level in tibial metaphysis at 20 mg/kg, ip QD for 4 weeks by microCT analysis (17.49 +/- 2.91 %); type: functional
[3] = Toxicity in C57BL6/J mouse model of OVX-induced bone loss assessed as effect on osteoclast numbers per bone perimeter at 20 mg/kg, IP QD for 4 weeks; type: organism-based; conditions: in vivo, 672 h; in short: as §1
[4] = tested on: Mus musculus; experiment: Antiosteoporotic activity in C57BL6/J mouse model of OVX-induced bone loss assessed as serum CTX-1 level […] at 20 mg/kg, ip QD for 4 weeks (165.38 +/- 54.93 %); type: functional
[5] = tested on: Mus musculus; experiment: Antiosteoporotic activity in C57BL6/J mouse model of OVX-induced bone loss assessed as trabecular pattern factor level in tibial metaphysis at 20 mg/kg, ip BID for 4 weeks by microCT analysis (17.17 +/- 3.41 […]); type: functional
[6] = tested on: Mus musculus; experiment: Antiosteoporotic activity in C57BL6/J mouse model of OVX-induced bone loss assessed as trabecular pattern factor level in tibial metaphysis at 20 mg/kg, ip QD for 4 weeks by microCT analysis (17.17 +/- 3.41 […]); type: functional
[7] = tested on: Osteoclast (Homo sapiens); experiment: Inhibition of resorption activity of human peripheral blood cell-derived osteoclasts at 1-20 uM incubated for 48 hrs by Kossa-staining based assay; conditions: dose microM 1-20, time 48.0 hrs
[8] = tested on: Osteoclast (Homo sapiens); experiment: Inhibition of resorption activity of human peripheral blood cell-derived osteoclasts incubated for 48 hrs by Kossa-staining based assay
[9] = Toxicity in C57BL6/J mouse model of OVX-induced bone loss assessed as effect on bone formation by measuring mineralizing surface per trabecular bone surface level in femoral metaphysis at 20 mg/kg, ip BID for 4 weeks by histomorphometry (27.90 +/ 8.22 %); type: organism-based; conditions: in vivo, 672 h
[10] = tested on: Mus musculus; experiment: Antiosteoporotic activity in C57BL6/J mouse model of OVX-induced bone loss assessed as degree of anisotropy (range 0-1) level in tibial metaphysis at 20 mg/kg, ip QD for 4 weeks by microCT analysis (0.53 +/- 0.07); type: functional
[11] = tested on: Mus musculus; experiment: Antiosteoporotic activity in C57BL6/J mouse model of OVX-induced bone loss assessed as structure model index level in tibial metaphysis at 20 mg/kg, ip BID for 4 weeks by microCT analysis (1.92 +/- 0.19); type: functional; conditions: dose […]
[12] = tested on: Mus musculus; experiment: Antiosteoporotic activity in C57BL6/J mouse model of OVX-induced bone loss assessed as cortical thickness level in tibial diaphysis at 20 mg/kg, ip QD for 4 weeks by microCT analysis (179.27 +/- 7.57 um); type: functional
[13] = target: Triple functional domain protein (Homo sapiens) (UniProt O75962); experiment: Inhibition of C-terminal 6-histidine tagged human TRIOGEF1 (R1232 to T1550 residues) expressed in Escherichia coli assessed as reduction in nucleotide exchange efficiency at 20 to 60 uM by N-methylanthraniloyl-GDP fluorescence based nucleotide exchange assay; conditions: dose microM 20-60
In short: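 Mant-GDP-loaded His-tagged human RAC1 at 2.0 µM with 100 nM DOCK5 (residues 1212-1642) or TRIOGEF1 (R1232-T1550), both E. coli-expressed. Buffer: 50 mM Tris pH 8, 300 mM NaCl, 2 mM MgCl2, 1 mM DTT, 1% DMSO, 25 °C. Reaction started with 100 µM GTP. Fluorescence decay read at ex 360/em 440 nm, kobs by single-exponential fit, compound at 0, 20 or 60 µM, duplicates, as % of activity.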

[14] = Toxicity in C57BL6/J mouse model of OVX-induced bone loss assessed as effect on bone formation by measuring mineralizing mineral apposition rate level in femoral metaphysis at 20 mg/kg, ip BID for 4 weeks by histomorphometry (1.62 +/ 0.21 um/d (lcm)); type: organism-based; conditions: in vivo, 672 h
[15] = tested on: Mus musculus; experiment: Antiosteoporotic activity in C57BL6/J mouse model of OVX-induced bone loss assessed as trabecular number level in femoral metaphysis at 20 mg/kg, ip BID for 4 weeks by histomorphometry (2.99 +/- 0.80 /mm); type: functional; in short: as §1
[16] = tested on: Mus musculus; experiment: Antiosteoporotic activity in C57BL6/J mouse model of OVX-induced bone loss assessed as trabecular thickness level in femoral metaphysis at 20 mg/kg, ip BID for 4 weeks by histomorphometry (39.96 +/- 5.42 um); type: functional; in short: as §1
[17] = Toxicity in C57BL6/J mouse model of OVX-induced bone loss assessed as effect on bone formation by measuring osteoblast surface per trabecular bone surface level in femoral metaphysis at 20 mg/kg, ip BID for 4 weeks by histomorphometry (5.03 +/ 2.92 %); type: organism-based; conditions: in vivo, 672 h; in short: as §1
[18] = Toxicity in C57BL6/J mouse model of OVX-induced bone loss assessed as effect on bone formation by measuring bone formation rate per trabecular bone surface level in femoral metaphysis at 20 mg/kg, ip QD for 4 weeks by histomorphometry ([…]); type: organism-based; conditions: in vivo, 672 h
[19] = Toxicity in C57BL6/J mouse model of OVX-induced bone loss assessed as effect on osteoclast numbers per bone perimeter at 20 mg/kg, IP BID for 4 weeks; type: organism-based; conditions: in vivo, 672 h; in short: as §1
[20] = tested on: Mus musculus; experiment: Antiosteoporotic activity in C57BL6/J mouse model of OVX-induced bone loss assessed as trabecular thickness level in femoral metaphysis at 20 mg/kg, ip QD for 4 weeks by histomorphometry (39.96 +/- 5.42 um); type: functional; in short: as §1

Question: What does the source list for O=S1(=O)N(c2ccccc2)C[C@H](O)[C@]12CCN(Cc1ccc(Cl)cc1)C2 (racemic)?
Answer: Activity [1]: 12.02%; Activity [2]: 19.48%; Activity [3]: Non-Toxic; Activity [4]: 153.3%; Activity [5]: 6.51 1/mm; Activity [6]: 13.7 1/mm; inhibition [7]: Active; IC50 [8]: 3.44 µM; Activity [9]: 26.07%; Activity_index [10]: 0.5; Activity_index [11]: 1.48; Activity [12]: 187.72 um; inhibition [13]: inactive; Activity [14]: 1.65 micrometer/day; Activity [15]: 3.51 /millimeter; Activity [16]: 47.2 µm; Activity [17]: 4.01%; Activity [18]: 184.98 um3/um2/yr; Activity [19]: Non-Toxic; Activity [20]: 41.8 µm

From ChEMBL document CHEMBL4699636, “Novel 2,7-Diazaspiro[4,4]nonane Derivatives to Inhibit Mouse and Human Osteoclast Activities and Prevent Bone Loss in Ovariectomized Mice without Affecting Bone Formation” (J Med Chem, 2020)
